Data taken from ChEMBL document CHEMBL5678815 (Clin Cancer Res, 2017).
Activity calls are given as the source filed them. The calls are words filed in the database; no cut-off is given here.

Legend:
[1] = target: Ephrin type-B receptor 2 (Homo sapiens) (UniProt P29323); assay: Inhibition of human EPHB2 assessed as remaining activity at 1 uM by ATP-competition binding assay relative to control
Outline: (§1)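 Single-point profiling at 1μM in an ATP-site-dependent competition binding assay across a panel of 395 human kinases, including mutant forms. The read-out is kinase binding signal in the presence of test agent, expressed as inhibition relative to the control signal. This screen assessed noncovalent binding interactions.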

[2] = target: Tyrosine-protein kinase BTK (Homo sapiens) (UniProt Q06187); conditions: dose < 100.0 nM
[3] = target: Calcium/calmodulin-dependent protein kinase kinase 2 (Homo sapiens) (UniProt Q96RR4); assay: Inhibition of human CAMKK2 assessed as remaining activity at 1 uM by ATP-competition binding assay relative to control
Chain of Calcium/calmodulin-dependent protein kinase kinase 2 (Homo sapiens) (Q96RR4 2-588 limits assumed): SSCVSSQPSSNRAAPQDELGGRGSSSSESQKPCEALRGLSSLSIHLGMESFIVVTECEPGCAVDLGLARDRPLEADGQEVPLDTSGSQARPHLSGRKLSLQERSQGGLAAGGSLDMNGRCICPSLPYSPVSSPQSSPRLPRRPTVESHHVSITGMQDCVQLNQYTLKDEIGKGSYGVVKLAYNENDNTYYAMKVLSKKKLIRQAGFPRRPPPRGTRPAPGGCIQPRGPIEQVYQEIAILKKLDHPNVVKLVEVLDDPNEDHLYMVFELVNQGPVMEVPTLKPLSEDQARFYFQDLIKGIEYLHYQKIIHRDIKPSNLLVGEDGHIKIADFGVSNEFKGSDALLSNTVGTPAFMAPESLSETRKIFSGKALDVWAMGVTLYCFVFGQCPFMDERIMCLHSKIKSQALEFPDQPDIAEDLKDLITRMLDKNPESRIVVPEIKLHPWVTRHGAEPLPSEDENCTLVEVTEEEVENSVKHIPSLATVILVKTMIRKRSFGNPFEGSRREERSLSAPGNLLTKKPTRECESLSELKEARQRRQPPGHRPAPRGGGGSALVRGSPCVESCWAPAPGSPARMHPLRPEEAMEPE
Outline: (§2)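 KINOMEscan ATP-site-dependent competition binding panel of 395 human kinases, with compound tested at 1 μM. Binding is reported as remaining signal relative to control.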

[4] = target: Serine/threonine-protein kinase pim-3 (Homo sapiens) (UniProt Q86V86); assay: Inhibition of human PIM3 assessed as remaining activity at 1 uM by ATP-competition binding assay relative to control
Outline: (§3)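 Single-concentration (1 μM) screen in an ATP-site-dependent competition binding assay (KINOMEscan, outsourced) covering 395 human kinases, mutants included. Non-covalent binding was read as the remaining signal relative to the control signal.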

[5] = target: Mitogen-activated protein kinase kinase kinase 4 (Homo sapiens) (UniProt Q9Y6R4); assay: Inhibition of human MAP3K4 assessed as remaining activity at 1 uM by ATP-competition binding assay relative to control; outline: as §1
Chain of Mitogen-activated protein kinase kinase kinase 4 (Homo sapiens) (Q9Y6R4 whole entry): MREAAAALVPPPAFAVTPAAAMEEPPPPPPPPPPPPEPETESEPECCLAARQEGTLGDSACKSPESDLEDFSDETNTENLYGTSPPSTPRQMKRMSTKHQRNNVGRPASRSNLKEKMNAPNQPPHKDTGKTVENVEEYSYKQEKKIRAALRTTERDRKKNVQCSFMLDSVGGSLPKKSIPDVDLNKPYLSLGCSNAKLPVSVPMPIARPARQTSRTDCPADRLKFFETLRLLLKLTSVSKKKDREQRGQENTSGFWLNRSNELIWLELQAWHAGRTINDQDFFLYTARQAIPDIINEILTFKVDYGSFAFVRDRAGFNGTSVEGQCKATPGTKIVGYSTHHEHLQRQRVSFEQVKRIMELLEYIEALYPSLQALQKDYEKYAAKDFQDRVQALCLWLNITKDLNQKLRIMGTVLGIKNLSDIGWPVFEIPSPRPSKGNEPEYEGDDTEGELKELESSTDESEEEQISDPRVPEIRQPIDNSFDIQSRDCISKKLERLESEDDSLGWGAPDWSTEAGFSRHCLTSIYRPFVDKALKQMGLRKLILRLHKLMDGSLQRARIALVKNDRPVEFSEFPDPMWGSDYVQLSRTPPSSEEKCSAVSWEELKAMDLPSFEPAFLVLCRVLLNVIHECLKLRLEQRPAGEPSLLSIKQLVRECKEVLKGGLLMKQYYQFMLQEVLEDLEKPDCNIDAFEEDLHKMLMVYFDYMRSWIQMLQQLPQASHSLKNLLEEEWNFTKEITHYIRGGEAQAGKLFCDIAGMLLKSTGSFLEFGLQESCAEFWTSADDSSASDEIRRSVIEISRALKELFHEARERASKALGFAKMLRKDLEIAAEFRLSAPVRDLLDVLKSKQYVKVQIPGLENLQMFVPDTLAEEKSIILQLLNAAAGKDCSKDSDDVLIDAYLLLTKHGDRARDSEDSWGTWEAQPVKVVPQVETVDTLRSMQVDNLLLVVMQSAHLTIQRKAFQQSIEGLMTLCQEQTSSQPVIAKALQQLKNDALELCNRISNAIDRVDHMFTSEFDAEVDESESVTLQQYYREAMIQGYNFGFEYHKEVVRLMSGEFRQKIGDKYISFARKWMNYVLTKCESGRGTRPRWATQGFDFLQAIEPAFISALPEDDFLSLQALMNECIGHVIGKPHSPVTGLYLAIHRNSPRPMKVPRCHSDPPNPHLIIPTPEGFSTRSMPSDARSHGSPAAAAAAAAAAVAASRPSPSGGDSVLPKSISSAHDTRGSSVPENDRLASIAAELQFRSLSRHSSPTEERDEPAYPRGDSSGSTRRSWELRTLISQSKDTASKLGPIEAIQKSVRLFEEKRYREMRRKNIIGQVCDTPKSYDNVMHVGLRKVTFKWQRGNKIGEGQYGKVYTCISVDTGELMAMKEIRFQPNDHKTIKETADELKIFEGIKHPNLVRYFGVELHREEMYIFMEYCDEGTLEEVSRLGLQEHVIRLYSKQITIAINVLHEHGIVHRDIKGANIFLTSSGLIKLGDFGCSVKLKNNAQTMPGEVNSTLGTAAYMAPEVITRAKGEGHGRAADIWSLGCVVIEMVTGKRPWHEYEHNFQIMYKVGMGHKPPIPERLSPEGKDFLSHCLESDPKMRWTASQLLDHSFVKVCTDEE

[6] = test system: Hepatocyte growth factor receptor (Homo sapiens), P08581 [M1250T]; assay: Inhibition of human MET M1250T mutant assessed as remaining activity at 1 uM by ATP-competition binding assay relative to control; outline: as §1
[7] = target: Serine/threonine-protein kinase RIO2 (Homo sapiens) (UniProt Q9BVS4); assay: Inhibition of human RIOK2 assessed as remaining activity at 1 uM by ATP-competition binding assay relative to control; outline: as §3
[8] = target: Mitogen-activated protein kinase 13 (Homo sapiens) (UniProt O15264); assay: Inhibition of human P38delta assessed as remaining activity at 1 uM by ATP-competition binding assay relative to control; outline: as §1
[9] = test system: Epidermal growth factor receptor (Homo sapiens), P00533 [UNDEFINED MUTATION]; assay: Inhibition of human EGFR E746-A750del mutant assessed as remaining activity at 1 uM by ATP-competition binding assay relative to control
Outline: (§4)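 KINOMEscan ATP-site-dependent competition binding assay across a 395-kinase human panel including mutants; compound tested at 1μM; binding expressed relative to control signal.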

[10] = target: Maternal embryonic leucine zipper kinase (Homo sapiens) (UniProt Q14680); assay: Inhibition of human MELK assessed as remaining activity at 1 uM by ATP-competition binding assay relative to control; outline: as §1
[11] = target: 5'-AMP-activated protein kinase catalytic subunit alpha-2 (Homo sapiens) (UniProt P54646); assay: Inhibition of human AMPK-alpha2 assessed as remaining activity at 1 uM by ATP-competition binding assay relative to control; outline: as §2
[12] = target: Mast/stem cell growth factor receptor Kit (Homo sapiens) (UniProt P10721); assay: Inhibition of human KIT assessed as remaining activity at 1 uM by ATP-competition binding assay relative to control; outline: as §1
Chain of Mast/stem cell growth factor receptor Kit (Homo sapiens) (P10721 whole entry): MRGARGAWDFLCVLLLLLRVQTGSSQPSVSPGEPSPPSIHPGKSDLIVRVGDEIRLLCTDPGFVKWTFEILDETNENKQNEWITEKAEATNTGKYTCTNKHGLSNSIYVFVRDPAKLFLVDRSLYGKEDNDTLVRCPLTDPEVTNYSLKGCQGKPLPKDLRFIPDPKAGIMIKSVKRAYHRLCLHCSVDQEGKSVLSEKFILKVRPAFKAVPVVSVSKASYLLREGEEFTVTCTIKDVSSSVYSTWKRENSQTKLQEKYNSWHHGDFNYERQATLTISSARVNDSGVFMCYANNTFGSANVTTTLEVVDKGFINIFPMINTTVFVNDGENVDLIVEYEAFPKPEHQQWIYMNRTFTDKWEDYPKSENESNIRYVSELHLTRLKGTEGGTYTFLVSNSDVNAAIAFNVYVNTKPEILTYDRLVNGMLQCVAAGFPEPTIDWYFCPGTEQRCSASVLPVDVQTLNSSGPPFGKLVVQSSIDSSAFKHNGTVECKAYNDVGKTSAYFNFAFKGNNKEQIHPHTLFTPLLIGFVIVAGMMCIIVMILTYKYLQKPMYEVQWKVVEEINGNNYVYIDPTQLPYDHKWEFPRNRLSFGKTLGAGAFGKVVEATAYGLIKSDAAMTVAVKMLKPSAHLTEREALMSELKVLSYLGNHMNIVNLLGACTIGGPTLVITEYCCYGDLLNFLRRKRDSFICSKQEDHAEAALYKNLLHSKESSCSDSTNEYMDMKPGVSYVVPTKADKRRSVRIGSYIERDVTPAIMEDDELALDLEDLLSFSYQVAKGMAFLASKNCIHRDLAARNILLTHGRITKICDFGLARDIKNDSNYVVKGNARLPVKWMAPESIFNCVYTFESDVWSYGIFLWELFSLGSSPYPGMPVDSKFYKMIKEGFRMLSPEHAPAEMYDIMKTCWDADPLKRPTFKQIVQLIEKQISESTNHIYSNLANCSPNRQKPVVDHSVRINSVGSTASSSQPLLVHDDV

[13] = Antileukemic activity against human CLL mononuclear cells xenografted NSG mouse assessed as inhibition in cell proliferation measuring by Ki67 expression level at 0.3 to 0.16 mg/ml preadministered with compound via drinking water and measured after 3 weeks by flow cytometry analysis relative to control; assay type: functional; conditions: dose 0.3-0.16 mg/ml, at 0.16 to 0.3 mg/mL
Outline: (§5)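 Primary CLL patient mononuclear cells (1 × 10^8 per mouse) engrafted into NSG mice on day 0 after busulfan priming on day −1. Vehicle or drug was given in drinking water from day −1. Mice were killed 3 weeks after engraftment; spleens homogenized, filtered and RBC-lysed; whole blood collected. Six patients, 2–5 mice per patient; paired t-test per patient.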

[14] = target: Homeodomain-interacting protein kinase 1 (Homo sapiens) (UniProt Q86Z02); assay: Inhibition of human HIPK1 assessed as remaining activity at 1 uM by ATP-competition binding assay relative to control; outline: as §1
Chain of Homeodomain-interacting protein kinase 1 (Homo sapiens) (Q86Z02 whole entry, looked up): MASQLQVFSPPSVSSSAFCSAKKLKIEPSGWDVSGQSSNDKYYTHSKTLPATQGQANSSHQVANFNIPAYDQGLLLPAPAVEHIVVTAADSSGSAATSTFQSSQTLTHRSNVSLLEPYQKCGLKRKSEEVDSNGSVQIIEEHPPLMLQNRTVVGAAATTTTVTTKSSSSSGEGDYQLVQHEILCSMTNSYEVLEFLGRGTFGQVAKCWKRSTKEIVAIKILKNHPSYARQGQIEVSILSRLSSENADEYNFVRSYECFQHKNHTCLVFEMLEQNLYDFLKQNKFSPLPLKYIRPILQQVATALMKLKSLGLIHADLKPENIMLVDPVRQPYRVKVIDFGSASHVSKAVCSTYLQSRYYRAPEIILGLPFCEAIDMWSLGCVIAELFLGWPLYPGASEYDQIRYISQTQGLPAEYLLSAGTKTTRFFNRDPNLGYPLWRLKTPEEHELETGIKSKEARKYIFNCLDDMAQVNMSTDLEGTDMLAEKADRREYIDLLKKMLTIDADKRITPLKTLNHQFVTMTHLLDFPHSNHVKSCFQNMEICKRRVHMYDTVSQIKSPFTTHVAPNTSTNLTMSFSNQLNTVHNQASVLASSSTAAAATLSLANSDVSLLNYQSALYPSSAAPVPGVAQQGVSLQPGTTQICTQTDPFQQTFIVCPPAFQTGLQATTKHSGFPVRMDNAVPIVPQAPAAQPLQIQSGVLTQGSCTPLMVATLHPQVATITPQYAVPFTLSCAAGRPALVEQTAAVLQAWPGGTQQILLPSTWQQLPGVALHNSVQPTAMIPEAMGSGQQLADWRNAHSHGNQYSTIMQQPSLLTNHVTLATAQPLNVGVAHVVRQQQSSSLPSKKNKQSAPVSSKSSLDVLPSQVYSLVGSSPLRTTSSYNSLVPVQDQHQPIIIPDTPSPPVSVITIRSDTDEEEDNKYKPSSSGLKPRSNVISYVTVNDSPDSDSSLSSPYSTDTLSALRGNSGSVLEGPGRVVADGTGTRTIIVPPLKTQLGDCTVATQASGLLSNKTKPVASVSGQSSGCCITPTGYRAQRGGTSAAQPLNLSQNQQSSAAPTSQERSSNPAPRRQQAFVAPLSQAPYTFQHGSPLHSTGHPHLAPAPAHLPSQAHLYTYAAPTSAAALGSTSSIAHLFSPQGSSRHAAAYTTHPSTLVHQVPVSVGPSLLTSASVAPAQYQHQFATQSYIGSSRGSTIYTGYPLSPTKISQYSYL

[15] = target: cGMP-dependent protein kinase 2 (Homo sapiens) (UniProt Q13237); assay: Inhibition of human PRKG2 assessed as remaining activity at 1 uM by ATP-competition binding assay relative to control; outline: as §3
[16] = test system: Epidermal growth factor receptor (Homo sapiens), P00533 [L861Q]; assay: Inhibition of human EGFR L861Q mutant assessed as remaining activity at 1 uM by ATP-competition binding assay relative to control; outline: as §4
[17] = target: Tyrosine-protein kinase Srms (Homo sapiens) (UniProt Q9H3Y6); assay: Inhibition of human SRMS assessed as remaining activity at 1 uM by ATP-competition binding assay relative to control; outline: as §3
CLL mononuclear cell = assay: Antileukemic activity against human CLL mononuclear cells xenografted NSG mouse assessed as reduction in splenic tumor burden at 0.3 mg/ml preadministered with compound via drinking water and measured after 3 weeks by flow cytometry analysis; assay type: functional, cell-based; outline: as §5
[18] = target: Tyrosine-protein kinase Tec (Homo sapiens) (UniProt P42680); assay: Inhibition of human TEC at < 100 nM by ATP-Competition Binding Assay
[19] = target: Myosin light chain kinase (Homo sapiens) (UniProt Q32MK0); assay: Inhibition of human MLCK assessed as remaining activity at 1 uM by ATP-competition binding assay relative to control; outline: as §1
[20] = target: Tyrosine-protein kinase TXK (Homo sapiens) (UniProt P42681); assay: Inhibition of human TXK assessed as remaining activity at 1 uM by ATP-competition binding assay relative to control; outline: as §3
[21] = target: Ephrin type-A receptor 1 (Homo sapiens) (UniProt P21709); assay: Inhibition of human EPHA1 assessed as remaining activity at 1 uM by ATP-competition binding assay relative to control; outline: as §2
[22] = target: NT-3 growth factor receptor (Homo sapiens) (UniProt Q16288); assay: Inhibition of human TRKC assessed as remaining activity at 1 uM by ATP-competition binding assay relative to control; outline: as §3
[23] = target: Ephrin type-A receptor 7 (Homo sapiens) (UniProt Q15375); assay: Inhibition of human EPHA7 assessed as remaining activity at 1 uM by ATP-competition binding assay relative to control; outline: as §2
[24] = target: Cyclin-dependent kinase 9 (Homo sapiens) (UniProt P50750); assay: Inhibition of human CDK9 assessed as remaining activity at 1 uM by ATP-competition binding assay relative to control; outline: as §2
Chain of Cyclin-dependent kinase 9 (Homo sapiens) (P50750 whole entry): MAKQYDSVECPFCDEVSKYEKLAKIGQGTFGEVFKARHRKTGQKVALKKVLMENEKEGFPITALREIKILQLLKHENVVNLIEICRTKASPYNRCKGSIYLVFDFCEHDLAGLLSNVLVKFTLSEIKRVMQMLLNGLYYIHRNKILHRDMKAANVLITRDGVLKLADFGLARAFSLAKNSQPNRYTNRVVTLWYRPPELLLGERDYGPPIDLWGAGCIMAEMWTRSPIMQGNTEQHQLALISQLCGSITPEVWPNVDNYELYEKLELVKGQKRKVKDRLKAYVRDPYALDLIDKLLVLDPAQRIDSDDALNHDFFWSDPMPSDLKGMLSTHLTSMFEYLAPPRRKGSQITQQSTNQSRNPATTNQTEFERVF

[25] = target: Serine/threonine-protein kinase pim-2 (Homo sapiens) (UniProt Q9P1W9); assay: Inhibition of human PIM2 assessed as remaining activity at 1 uM by ATP-competition binding assay relative to control; outline: as §3
Chain of Serine/threonine-protein kinase pim-2 (Homo sapiens) (Q9P1W9 whole entry, looked up): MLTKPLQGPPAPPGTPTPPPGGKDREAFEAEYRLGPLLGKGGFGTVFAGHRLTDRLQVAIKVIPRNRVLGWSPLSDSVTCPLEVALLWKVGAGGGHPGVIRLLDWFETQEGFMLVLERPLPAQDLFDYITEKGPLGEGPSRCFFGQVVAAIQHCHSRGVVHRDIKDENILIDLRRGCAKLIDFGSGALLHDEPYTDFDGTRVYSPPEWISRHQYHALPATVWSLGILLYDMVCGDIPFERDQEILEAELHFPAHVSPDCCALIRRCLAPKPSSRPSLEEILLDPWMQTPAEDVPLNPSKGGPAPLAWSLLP

[26] = target: Tyrosine-protein kinase Blk (Homo sapiens) (UniProt P51451); assay: Inhibition of human BLK assessed as remaining activity at 1 uM by ATP-competition binding assay relative to control; outline: as §2
[27] = target: Tyrosine-protein kinase Yes (Homo sapiens) (UniProt P07947); assay: Inhibition of human YES assessed as remaining activity at 1 uM by ATP-competition binding assay relative to control; outline: as §3

CC#CC(=O)N1CCC[C@H]1c1nc(-c2ccc(C(=O)Nc3ccccn3)cc2)c2c(N)nccn12 [ACALABRUTINIB]
Activity [1]: 69%
inhibition [2]: Active
Activity [3]: 93%
Activity [4]: 84%
Activity [5]: 86%
Activity [6]: 90%
Activity [7]: 80%
Activity [8]: 57%
Activity [9]: 85%
Activity [10]: 76%
Activity [11]: 84%
Activity [12]: 84%
inhibition (INH) [13]: 50%
Activity [14]: 90%
Activity [15]: 95%
Activity [16]: 84%
Activity [17]: 67%
Activity (CLL mononuclear cell): Active
inhibition [18]: Active
Activity [19]: 99%
Activity [20]: 24%
Activity [21]: 76%
Activity [22]: 99%
Activity [23]: 94%
Activity [24]: 87%
Activity [25]: 79%
Activity [26]: 61%
Activity [27]: 83%
